Values after ≈ are worked out from the molar mass of the structure shown. *1 amine or outer side, *2 acyl side, *3 side chain or, on linkers, in order; H or OH if unused. Where a SMILES comes first, the peptide text is derived from it. Bridges are numbered along the chain shown (N, C = ends). Roman numbers before positions name the chains, in order. [ ]: non-standard residue; d: D form. Actinocin(9to1) = Cc1c2oc3c(C)ccc(C(=O)[*:1])c3nc-2c(C(=O)[*:2])c(N)c1=O; NMeV = CN[C@H](C(=O)O)C(C)C; Sar = CNCC(=O)O
How the values were obtained:
[1] = The delta Tm value is a measure of a stabilization of the DNA helical structure as consequence of compound binding; assay type: ADME
Summary of the method: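 Calf-thymus DNA at 5.0 × 10⁻⁵ M with drug at 2.5 × 10⁻⁵ M in 0.01 M phosphate buffer (pH 7) containing 10⁻⁵ M EDTA. Thermal denaturation curves were recorded. ΔTm is the Tm of the DNA–drug complex minus the Tm of DNA alone.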

CCRF-CEM = test: In vitro antitumor activity against human leukemic lymphoblastic cells (CCRF-CEM); assay type: functional; conditions: read-out: ID50 (the source's name)
Summary of the method: (§1)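 Cells grown in suspension culture and exposed to compound for 48 h. Compounds dissolved in Me₂SO-saline, with less than 1% Me₂SO in the final growth medium. ID50 is the concentration in ng/mL giving 50% growth inhibition. Values are the mean of three experiments; SD ranged from 8% to 10% of the mean.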

B16 = test: In vitro antitumor activity against murine melanoma cells (B16 melanoma cells); assay type: functional; conditions: Mus musculus, read-out: ID50 (the source's name); summary of the method: as §1

Row | SMILES | Delta Tm [1] | IC50 (CCRF-CEM) | IC50 (B16)
1 | Cc1c2oc3c(C)c(OCC4CN4)cc(C(=O)N[C@@H]4C(=O)N[C@H](C(C)C)C(=O)N5CCC[C@H]5C(=O)N(C)CC(=O)N(C)[C@@H](C(C)C)C(=O)O[C@@H]4C)c3nc-2c(C(=O)N[C@@H]2C(=O)N[C@H](C(C)C)C(=O)N3CCC[C@H]3C(=O)N(C)CC(=O)N(C)[C@@H](C(C)C)C(=O)O[C@@H]2C)c(N)c1=O (some centres not stated) | 2.8 C | 0.076 µg/mL (≈ 0.0573 µM) | 0.11 µg/mL (≈ 0.0829 µM)
2 | Cc1c2oc3c(C)c(OCCN4CC4)cc(C(=O)N[C@@H]4C(=O)N[C@H](C(C)C)C(=O)N5CCC[C@H]5C(=O)N(C)CC(=O)N(C)[C@@H](C(C)C)C(=O)O[C@@H]4C)c3nc-2c(C(=O)N[C@@H]2C(=O)N[C@H](C(C)C)C(=O)N3CCC[C@H]3C(=O)N(C)CC(=O)N(C)[C@@H](C(C)C)C(=O)O[C@@H]2C)c(N)c1=O | 1.8 C | 0.3 µg/mL (≈ 0.224 µM) | 0.14 µg/mL (≈ 0.104 µM)
3 | Cc1c2oc3c(C)ccc(C(=O)N[C@@H]4C(=O)N[C@H](C(C)C)C(=O)N5CCC[C@H]5C(=O)N(C)CC(=O)N(C)[C@@H](C(C)C)C(=O)O[C@@H]4C)c3nc-2c(C(=O)N[C@@H]2C(=O)N[C@H](C(C)C)C(=O)N3CCC[C@H]3C(=O)N(C)CC(=O)N(C)[C@@H](C(C)C)C(=O)O[C@@H]2C)c(N)c1=O [DACTINOMYCIN] (I: T[dV]P[Sar][NMeV] / II: T[dV]P[Sar][NMeV]; ester I:1-I:C, II:1-II:C; linker I:N-II:N via Actinocin(9to1)) | 8 C | 0.013 µg/mL (≈ 0.0104 µM) | 0.0033 µg/mL (≈ 0.00263 µM)

Results, then the compound that gave them:

Row | Delta Tm [1] | IC50 (CCRF-CEM) | IC50 (B16) | SMILES
4 | -0.6 C | 0.055 µg/mL (≈ 0.0415 µM) | 0.038 µg/mL (≈ 0.0287 µM) | Cc1c2oc3c(C)c(OCC4CC4)cc(C(=O)N[C@@H]4C(=O)N[C@H](C(C)C)C(=O)N5CCC[C@H]5C(=O)N(C)CC(=O)N(C)[C@@H](C(C)C)C(=O)O[C@@H]4C)c3nc-2c(C(=O)N[C@@H]2C(=O)N[C@H](C(C)C)C(=O)N3CCC[C@H]3C(=O)N(C)CC(=O)N(C)[C@@H](C(C)C)C(=O)O[C@@H]2C)c(N)c1=O
5 | 4.8 C | 0.06 µg/mL (≈ 0.0452 µM) | 0.055 µg/mL (≈ 0.0414 µM) | Cc1c2oc3c(C)c(OCC(C)N)cc(C(=O)N[C@@H]4C(=O)N[C@H](C(C)C)C(=O)N5CCC[C@H]5C(=O)N(C)CC(=O)N(C)[C@@H](C(C)C)C(=O)O[C@@H]4C)c3nc-2c(C(=O)N[C@@H]2C(=O)N[C@H](C(C)C)C(=O)N3CCC[C@H]3C(=O)N(C)CC(=O)N(C)[C@@H](C(C)C)C(=O)O[C@@H]2C)c(N)c1=O (some centres not stated)
6 | 1.9 C | 0.5 µg/mL (≈ 0.368 µM) | – | Cc1c2oc3c(C)c(OCCNCCO)cc(C(=O)N[C@@H]4C(=O)N[C@H](C(C)C)C(=O)N5CCC[C@H]5C(=O)N(C)CC(=O)N(C)[C@@H](C(C)C)C(=O)O[C@@H]4C)c3nc-2c(C(=O)N[C@@H]2C(=O)N[C@H](C(C)C)C(=O)N3CCC[C@H]3C(=O)N(C)CC(=O)N(C)[C@@H](C(C)C)C(=O)O[C@@H]2C)c(N)c1=O

From ChEMBL document CHEMBL1124083, “Synthesis and biological properties of actinomycin D chromophoric analogues substituted at carbon 7 with aziridine and cyclopropyl functions” (J Med Chem, 1988)
